AI-2 QS mod = Vibrio harveyi AI-2 quorum sensing modulators, primary screen, JMH597 strain, luminescence/OD600 ratio. AID 2094, 2009. 0.4% of 300,000 active. Vibrio harveyi JMH597 AI-2 luminescence/OD600 ratio, 9 h; stronger effect = lower value; strain lacks LuxN and CqsS sensors; 0 = neutral-control median. activity change, % at 7.5 µM; in the data active = activity change below about -75%, passing the limit was not always enough; inconclusive = no clear call, values can overlap the other calls;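 also: luminescence divided by OD600 gain over 9 h not by final OD600 alone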
TbMetRS inhib = T. brucei MetRS inhibitors, primary screen, biochemical, luminescence; methionyl-tRNA synthetase (Trypanosoma brucei brucei); purified T. brucei MetRS, ATP depletion, Kinase-Glo luminescence; inhibition, % at 11.9 µM; 0.4% of 360,000 active; AID 624268, 2012;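 active = inhibition above a per-plate cutoff of the control wells' mean inhibition plus 3 SD, cut at about 5.5% in these data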;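 also: 0% = DMSO wells median and 100% = median of wells with control inhibitor compound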
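Material – parasite MetRS enzyme · Medium – HEPES-MgCl2-KCl buffer plus DTT, spermine, BSA, pyrophosphatase · Reagent – ATP, methionine and E. coli bulk tRNA substrates · Times – 15 min enzyme-compound preincubation, 2 h reaction, 10 min detection, 25 °C · Measured by – luminescence of leftover ATP · Evaluation – percent inhibition relative to median high and low control wells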
MsrA inh = bovine MsrA enzyme inhibitors, primary screen, biochemical, absorbance, HTS | Methionine sulfoxide reductase A (Bos taurus) | purified bovine MsrA, absorbance read-out | inhibition, % at 15.5 µM | 0.75% of 360,000 active | AID 651718, 2012; in the data active = inhibition above about 4.5%;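 also: 0% = vehicle wells with enzyme and 100% = reference inhibitor wells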
bovine MsrA act = bovine MsrA enzyme activators, primary screen, biochemical, absorbance, HTS. Methionine sulfoxide reductase A (Bos taurus). purified bovine MsrA, absorbance read-out. activation, % at 10.6 µM. 0.3% of 360,000 active. AID 602163, 2012; in the data active = activation above about 7.5%;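 also: 0% = vehicle and 100% = reference activator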
m5-HT2A agonist = mouse Htr2a agonists via beta-arrestin recruitment, primary screen, cell-based, luminescence; CHO-K1 mHTR2A beta-arrestin complementation; percent of 30 µM serotonin response; activation, % at 7.6 µM; 0.66% of 360,000 active; AID 624169, 2012;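 active = activation above a run cutoff, the mean activation of all tested compounds plus 3 SD, cut at about 14% in these data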;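 also: 0% = plate median of compound wells and 100% = 30 µM serotonin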
Target sequence (P35363 whole entry, looked up): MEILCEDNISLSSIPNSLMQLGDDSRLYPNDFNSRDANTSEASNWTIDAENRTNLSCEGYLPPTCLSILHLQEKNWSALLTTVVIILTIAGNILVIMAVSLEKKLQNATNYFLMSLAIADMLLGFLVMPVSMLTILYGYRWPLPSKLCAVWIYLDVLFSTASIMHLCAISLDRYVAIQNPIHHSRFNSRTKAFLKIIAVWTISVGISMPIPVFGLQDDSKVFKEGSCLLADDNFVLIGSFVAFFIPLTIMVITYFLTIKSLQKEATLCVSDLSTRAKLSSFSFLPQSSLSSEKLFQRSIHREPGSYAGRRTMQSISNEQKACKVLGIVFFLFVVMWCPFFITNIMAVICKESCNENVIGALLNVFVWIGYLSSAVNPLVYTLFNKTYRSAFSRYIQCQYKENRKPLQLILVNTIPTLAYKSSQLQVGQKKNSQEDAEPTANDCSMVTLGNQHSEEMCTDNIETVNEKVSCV
AHR activator = AHR activators, primary screen, cell-based, luminescence, luciferase reporter, human. Aryl hydrocarbon receptor (Homo sapiens), P35869. AHR-responsive luciferase reporter cells. activation, % at 5 µM. 2.5% of 320,000 active; in the data active = activation above about 47%;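 also: 0% = vehicle wells and 100% = reference agonist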
AHR act cf = AHR activators, confirmation, cell-based, luminescence, luciferase reporter, human; human cells, AHR-responsive luciferase reporter; AID 2845, 2010; 87% of 2,300 active; activation, % at 9 µM; shares compounds with AHR activator; in the data active = activation above about 49%;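 also: HepG2 hepatoma cells carrying a DRE-driven firefly luciferase reporter; 0% = vehicle wells and 100% = reference agonist wells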
PXR counter = human PXR activators, counter-screen for AHR activator project, cell-based, luciferase luminescence | shares compounds with AHR activator | cell-based PXR reporter | activation, % at 11.6 µM | 88% of 2,300 active | AID 434939, 2010; in the data active = activation above about 11%;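 also: human hepatoma DPX-2 cells expressing full-length human PXR; 0% = DMSO and 100% = reference agonist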
Numbers without * were called inactive; u = inconclusive; x = no result shown. A selection: hits, their analogues and other compounds. The true share with any hit is near 4.4%.

SMILES	AI-2 QS mod	TbMetRS inhib	MsrA inh	bovine MsrA act	m5-HT2A agonist	AHR activator	AHR act cf	PXR counter
O=C(Nc1cccc(Cl)c1)c1cccnn1	17	0	0	-1	-2	109*	82*	x
CCOC(=O)C1CCN(C(c2ccccn2)c2c(C)[nH]c3ccccc23)CC1 (stereo not drawn)	12	0	-1	0	7	1	x	x
O=S(=O)(Nc1ncnc2sc3c(c12)CCC3)c1cc(F)ccc1F	20	0	-1	-5	3	27	x	x
OC(COc1ccc(Cl)cc1)CN1CCN(c2ccccn2)CC1 (stereo not drawn)	-4	0	0	-3	6	2	x	x
Cc1ccccc1NC(=O)CSc1n[nH]c(-c2ccccn2)n1	35	0	-2	-2	-4	3	x	x
COc1ccccc1C(=O)Nc1ccc2c3c(cccc13)CC2	29	-1	-1	-2	-4	83*	35	85*
CCn1c(=O)cc(OCC(=O)NCc2ccc(C)o2)c2ccccc21	17	-1	0	-4	0	96*	46	25*
COc1ccc(CCNC(=O)CSc2ccc3ccccc3c2)cc1OC	22	-1	0	-3	-5	6	x	x
CC(=O)c1cc(F)ccc1OCC(=O)N1CCCc2ccccc21	11	0	-1	1	2	6	x	x
Cn1cc(/C=N\NC(=O)C2COc3ccccc3O2)c2ccccc21 (stereo not drawn)	20	x	1	x	x	97*	71*	12*
CC(NC(=O)c1cc(F)c(F)c(F)c1F)c1ccc(-n2ccnc2)cc1 (stereo not drawn)	8	-1	0	-2	3	96*	50*	18*
CC(=O)N1CCc2c(sc(NC(=O)C3CC3)c2-c2nc3ccccc3s2)C1	3	0	0	-3	13	106*	100*	28*
COc1ccc(C(CNC(=O)CCNC(=O)c2ccccc2OC)N2CCCC2)cc1 (stereo not drawn)	6	0	0	-1	-13	0	x	x
CCN(c1ccccc1)S(=O)(=O)c1ccc(Oc2ccccc2C(C)=O)nc1	x	0	-1	-2	9	4	x	x
Cn1c(CC(=O)Nc2ccc(Cl)c(Cl)c2)n[nH]c1=S	-1	2	-1	-9	-2	0	x	x
COc1ccccc1-c1sc2cc3c(cc2c1C#CC1(O)CCCCC1)OCO3	x	0	1	-3	-3	103*	101*	314*
O=C(NNC(=O)c1cccnc1Cl)c1ccc(F)cc1	37	1	-1	-1	0	1	x	x
Cc1ccc(-n2ncc(Cl)c2C(=O)NC2CC2)cc1	1	0	0	-12	-2	90*	136*	21*
Cc1ccc2nc(-c3cccnc3)oc2c1	24	0	-1	0	-2	89*	106*	31*
CCn1c(=O)c(C(=O)CN(C)CC(=O)Nc2ccccc2Br)c(N)n(Cc2ccccc2)c1=O	x	0	-1	-3	3	x	x	x
O=Nc1c(-c2c(O)[nH]c3cc(Br)ccc23)[nH]c2ccccc12	29	0	1	-2	-5	133*	148*	22*
CC1CCCC/C1=N\NC(=S)Nc1cccnc1 (stereo not drawn)	15	0	0	0	-3	113*	73*	12*
O=C(CCNC(=O)c1ccc(Br)cc1)Nc1cccc(S(=O)(=O)N2CCCC2)c1	32	1	2	-1	-11	9	x	x
CCn1c2ccccc2c2cc(NC(=O)c3cccc([N+](=O)[O-])c3)ccc21	26	0	0	-2	-2	86*	89*	33*
C#CCN1CC(COc2ccccc2)Oc2cccc(Oc3ccc(C(C)C)cc3)c2S1(=O)=O (stereo not drawn)	x	x	0	x	x	x	x	x
SMILES	AI-2 QS mod	TbMetRS inhib	MsrA inh	bovine MsrA act	m5-HT2A agonist	AHR activator	AHR act cf	PXR counter
COC(=O)C1=C(C)N(Cc2cccc(C(F)(F)F)c2)C(=NCc2ccc3c(c2)OCO3)NC1CCc1ccccc1 (stereo not drawn)	x	x	1	x	x	x	x	x
Cc1ccc(C(=O)C(C)OC(=O)Cn2[nH]c(=O)c3ccccc3c2=O)cc1C (stereo not drawn)	-7	0	0	-5	-3	2	x	x
COc1ccc(C(=O)CSc2nccn2C)cc1	5	0	0	-2	-1	19	x	x
CCOc1ccc(NC(=O)c2csc3c2CCCC3)cc1	11	0	-2	-2	-7	146*	110*	45*
COc1ccc(Cl)cc1NC(=O)C/C(C)=N/NC(=O)Cc1ccccc1	-7	3	-1	-2	-6	20	x	x
COc1ccc(S(=O)(=O)Nc2ccc3c(c2)OCCO3)cc1Cl	24	-1	0	0	4	-1	x	x
Cc1cc(C)nc(Nc2n[nH]c(-c3ccccc3Cl)n2)n1	22	0	-1	-2	2	17	x	x
O=C(Nc1ccn(Cc2ccccc2)n1)c1ccc2c(c1)OCO2	20	-1	0	3	-8	112*	77*	43*
O=c1nc2c(-c3ccccc3F)n[nH]n2c2ccccc12	-1	-1	2	2	-6	111*	182*	26*
COc1ccc2oc(C(=O)N3CCN(c4ncccn4)CC3)c(C)c2c1	0	1	-1	-1	3	2	x	x
CN(C)CCNC(=O)c1sc2nc(-c3ccccc3)cc(C(F)(F)F)c2c1N	4	-1	-1	-2	-2	91*	100*	11*
CC(=O)c1ccccc1NC(=O)c1ccc2c(c1)NC(=O)C(C)S2 (stereo not drawn)	25	-1	1	-5	7	122*	143*	152*
C[C@H](NC(=O)c1ncn2c1C(=O)NC[C@@H]2C)C(=O)OC(C)(C)C	x	-1	1	-2	-1	x	x	x
OCc1nc2ccccc2n1Cc1ccc(Cl)cc1	26	0	1	-1	-5	0	x	x
Cc1ccc(NC(=O)c2ccc3ccccc3n2)nc1	14	0	1	-3	-4	86*	106*	18*
COC(=O)C1=C(C)N(Cc2cccc(C(F)(F)F)c2)C(=NCc2cc(OC)c(OC)c(OC)c2)NC1CCc1ccccc1 (stereo not drawn)	x	x	-1	x	x	x	x	x
Cc1cccc(/C=N\NC(=O)c2ccccc2-n2cccc2)c1	10	-1	1	-7	1	34	x	x

High-throughput results: PubChem, several laboratories
